Source: ChEMBL document CHEMBL4373668, “Bivalent AMPA receptor positive allosteric modulators of the bis(pyrimidine) series” (Medchemcomm, 2019)

Key:
[1] = biological target: T1, Glutamate receptor ionotropic, AMPA (Rattus norvegicus) (UniProt P19491+P19492+P19493+P19490); assay: Positive allosteric modulation of rat Purkinje neuron AMPA receptor assessed as change in kainate-induced current at 10^-7 M measured for 2 mins by patch clamp assay (rvb = 100%)
Method in brief: (§1)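 Purkinje neurons were freshly isolated from the cerebellum of 12–16-day-old rat pups by protease/collagenase digestion at 34°C under O₂. Whole-cell patch clamp was used, with compounds given by fast perfusion in extracellular saline at pH 7.32. Kainic acid (20 µM) was applied three times per concentration, 2 min apart, with a 3-min washout between concentrations. Current amplitude was normalized to the KA control (100%), using 4–7 neurons per concentration.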

[2] = biological target: T1, Glutamate receptor ionotropic, AMPA (Rattus norvegicus); assay: Positive allosteric modulation of rat Purkinje neuron AMPA receptor assessed as change in kainate-induced current at 10^-6 M measured for 2 mins by patch clamp assay (rvb = 100%); method in brief: as §1
[3] = biological target: T1, Glutamate receptor ionotropic, AMPA (Rattus norvegicus); assay: Positive allosteric modulation of rat Purkinje neuron AMPA receptor assessed as change in kainate-induced current at 10^-5 M measured for 2 mins by patch clamp assay (rvb = 100%)
[4] = biological target: T1, Glutamate receptor ionotropic, AMPA (Rattus norvegicus); assay: Positive allosteric modulation of rat Purkinje neuron AMPA receptor assessed as change in kainate-induced current at 3 x 10^-5 M measured for 2 mins by patch clamp assay (rvb = 100%)
[5] = biological target: T1, Glutamate receptor ionotropic, AMPA (Rattus norvegicus); assay: Positive allosteric modulation of rat Purkinje neuron AMPA receptor assessed as change in kainate-induced current at 10^-11 M measured for 2 mins by patch clamp assay (rvb = 100%); method in brief: as §1
[6] = biological target: T1, Glutamate receptor ionotropic, AMPA (Rattus norvegicus); assay: Positive allosteric modulation of rat Purkinje neuron AMPA receptor assessed as change in kainate-induced current at 10^-10 M measured for 2 mins by patch clamp assay (rvb = 100%); method in brief: as §1
[7] = biological target: T1, Glutamate receptor ionotropic, AMPA (Rattus norvegicus); assay: Positive allosteric modulation of rat Purkinje neuron AMPA receptor assessed as change in kainate-induced current at 10^-9 M measured for 2 mins by patch clamp assay (rvb = 100%); method in brief: as §1
[8] = biological target: T1, Glutamate receptor ionotropic, AMPA (Rattus norvegicus); assay: Positive allosteric modulation of rat Purkinje neuron AMPA receptor assessed as change in kainate-induced current at 10^-8 M measured for 2 mins by patch clamp assay (rvb = 100%); method in brief: as §1
[9] = biological target: T1, Glutamate receptor ionotropic, AMPA (Rattus norvegicus); assay: Positive allosteric modulation of rat Purkinje neuron AMPA receptor assessed as change in kainate-induced current at 10^-12 M measured for 2 mins by patch clamp assay (rvb = 100%); method in brief: as §1

Row | SMILES | Activity [1] [%] | Activity [2] [%] | Activity [3] [%] | Activity [4] [%] | Activity [5] [%] | Activity [6] [%] | Activity [7] [%] | Activity [8] [%] | Activity [9] [%]
1 | NS(=O)(=O)c1cc2c(cc1Cl)NC(C1CC3C=CC1C3)NS2(=O)=O (stereo not given) | 100 | 145 | 235 | 560 |  |  |  |  | 
2 | c1cc(Oc2nc(C3CC3)nc3c2CCCC3)ccc1Oc1nc(C2CC2)nc2c1CCCC2 | 97 | 96 |  |  | 100 | 100 | 95 | 96 | 
3 | CC(C)(C)c1nc2c(c(Oc3ccc(Oc4nc(C(C)(C)C)nc5c4CCCC5)cc3)n1)CCCC2 | 133 | 145 |  |  | 100 | 108 | 120 | 125 | 
4 | CCc1nc2c(c(Oc3ccc(Oc4nc(CC)nc5c4CCCC5)cc3)n1)CCCC2 | 100 |  |  |  | 117 | 126 | 155 | 128 | 100
5 | CC(C)c1nc2c(c(Oc3ccc(Oc4nc(C(C)C)nc5c4CCCC5)cc3)n1)CCCC2 | 98 |  |  |  | 84 | 72 | 82 | 92 | 100
6 | Cc1nc2c(c(Oc3ccc(Oc4nc(C)nc5c4CCCC5)cc3)n1)CCCC2 | 85 | 78 |  |  | 132 | 143 | 170 | 123 | 108
